Laboratory results from ChEMBL document CHEMBL1782036, “Atovaquone derivatives as potent cytotoxic and apoptosis inducing agents” (Bioorg Med Chem Lett, 2009).

How the values were obtained:
[1] = Antiproliferative activity against human L78 cells after 72 hrs by MTT assay; assay type: functional, cell-based; details: L78, 72 h
MOLT-4 = assay: Antiproliferative activity against human MOLT4 cells after 72 hrs by MTT assay; assay type: functional, cell-based; details: MOLT-4, 72 h
HT-29 = assay: Antiproliferative activity against human HT-29 cells after 72 hrs by MTT assay; assay type: functional, cell-based; details: HT-29, 72 h
OS-RC-2 = assay: Antiproliferative activity against human OS-RC2 cells after 72 hrs by MTT assay; assay type: functional, cell-based; details: OS-RC-2, 72 h
U-251 = assay: Antiproliferative activity against human U251 cells after 72 hrs by MTT assay; assay type: functional, cell-based; details: U-251, 72 h
SGC-7901 = assay: Antiproliferative activity against human SGC7901 cells after 72 hrs by MTT assay; assay type: functional, cell-based; details: SGC-7901, 72 h
IMR-90 = assay: Antiproliferative activity against human IMR90 cells after 72 hrs by MTT assay; assay type: cell-based; details: IMR-90, 72 h
HT-1080 = assay: Antiproliferative activity against human HT1080 cells after 72 hrs by MTT assay; assay type: functional, cell-based; details: HT-1080, 72 h
DU-145 [2] = assay: Induction of apoptosis in human DU145 cells at 5 uM assessed as live cell level after 72 hrs by AnnexinV conjugated 7- AAD staining by flow cytometry; assay type: functional
Outline: (§1)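 Du145 cells were treated for 72 h and stained with Annexin V conjugate plus 7-AAD. Flow cytometry read PS externalization and membrane integrity, scoring cells as live (double negative), early apoptotic, or late apoptotic/necrotic (double positive). Untreated cells served as the control.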

DU-145 [3] = assay: Induction of apoptosis in human DU145 cells at 5 uM assessed as dead cell level after 72 hrs by AnnexinV conjugated 7- AAD staining by flow cytometry; assay type: functional
Outline: (§2)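 Du145 human prostate carcinoma cells exposed to compound for 72 h, then stained with Annexin V and 7-AAD and analysed by flow cytometry. Annexin V detects phosphatidylserine externalised to the outer membrane leaflet, and 7-AAD enters only membrane-compromised cells. Dead cells were those positive for both stains. Untreated cells served as control.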

DU-145 [4] = assay: Growth inhibition of human DU145 cells after 72 hrs by MTT assay; assay type: functional, cell-based; details: DU-145, 72 h
Outline: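 Du145 human prostate carcinoma cells were screened by MTT cell-growth inhibition assay. IC50 values are means of three experiments.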

DU-145 [5] = assay: Induction of apoptosis in human DU145 cells at 10 uM assessed as early apoptosis level after 72 hrs by AnnexinV conjugated 7- AAD staining by flow cytometry; assay type: functional; outline: as §1
KB = assay: Antiproliferative activity against human KB cells after 72 hrs by MTT assay; assay type: functional, cell-based
DU-145 [6] = assay: Induction of apoptosis in human DU145 cells at 5 uM assessed as early apoptosis level after 72 hrs by AnnexinV conjugated 7- AAD staining by flow cytometry; assay type: functional; outline: as §1
DU-145 [7] = assay: Induction of apoptosis in human DU145 cells at 10 uM assessed as live cell level after 72 hrs by AnnexinV conjugated 7- AAD staining by flow cytometry; assay type: functional; outline: as §1
DU-145 [8] = assay: Induction of apoptosis in human DU145 cells at 5 uM assessed as late apoptosis/ necrotic cells level after 72 hrs by AnnexinV conjugated 7- AAD staining by flow cytometry; assay type: functional; outline: as §1
MCF7 = assay: Antiproliferative activity against human MCF7 cells after 72 hrs by MTT assay; assay type: functional, cell-based; details: MCF7, 72 h
DU-145 [9] = assay: Induction of apoptosis in human DU145 cells at 10 uM assessed as late apoptosis/ necrotic cells level after 72 hrs by AnnexinV conjugated 7- AAD staining by flow cytometry; assay type: functional; outline: as §1
A549 = assay: Antiproliferative activity against human A549 cells after 72 hrs by MTT assay; assay type: functional, cell-based; details: A549, 72 h
HepG2 = assay: Antiproliferative activity against human HepG2 cells after 72 hrs by MTT assay; assay type: functional, cell-based; details: HepG2, 72 h
DU-145 [10] = assay: Induction of apoptosis in human DU145 cells at 10 uM assessed as dead cell level after 72 hrs by AnnexinV conjugated 7- AAD staining by flow cytometry; assay type: functional; outline: as §2
HeLa = assay: Antiproliferative activity against human HeLa cells after 72 hrs by MTT assay; assay type: functional, cell-based

Row | SMILES | IC50 (DU-145 [4]) | IC50 [1] | IC50 (MOLT-4) | IC50 (HT-29) | IC50 (OS-RC-2) | IC50 (U-251) | IC50 (SGC-7901) | IC50 (IMR-90) | IC50 (HT-1080) | also measured
1 | COc1cccc2c1C(=O)c1c(O)c3c(c(O)c1C2=O)C[C@@](O)(C(=O)CO)C[C@@H]3O[C@H]1C[C@H](N)[C@H](O)[C@H](C)O1 [DOXORUBICIN] | – | 2.4 µM | 0.002 µM | 1.3 µM | 5.4 µM | 0.6 µM | 0.9 µM | 1 µM | 0.1 µM | –
2 | O=C1C=C(N2CCN(c3ccccc3Cl)CC2)C(=O)c2ccccc21 | 2.9 µM | 28.8 µM | > 50 µM | 18.9 µM | 8.9 µM | 30.8 µM | 41.8 µM | > 50 µM | 15.4 µM | Activity (DU-145 [2]): 91.36%; Activity (DU-145 [3]): 3.99%; Activity (DU-145 [5]): 1.89%; IC50 (KB): 3.7 µM; Activity (DU-145 [6]): 1.01%; Activity (DU-145 [7]): 85.3%; Activity (DU-145 [8]): 3.65%; IC50 (MCF7): 10.3 µM; Activity (DU-145 [9]): 9.71%; IC50 (A549): 10.3 µM; IC50 (HepG2): 11.1 µM; Activity (DU-145 [10]): 3.1%; IC50 (HeLa): 11.3 µM
3 | O=C1C=C(N2CCN(c3ccccc3)CC2)C(=O)c2c(O)ccc(O)c21 | 1.3 µM | 1.9 µM | > 50 µM | 2.6 µM | 1.5 µM | 6.1 µM | 2.5 µM | > 50 µM | 2.8 µM | Activity (DU-145 [2]): 7.48%; Activity (DU-145 [3]): 1.39%; Activity (DU-145 [5]): 13.77%; IC50 (KB): 1.4 µM; Activity (DU-145 [6]): 19.8%; Activity (DU-145 [7]): 0.95%; Activity (DU-145 [8]): 71.34%; IC50 (MCF7): 3 µM; Activity (DU-145 [9]): 84.76%; IC50 (A549): 1.7 µM; IC50 (HepG2): 5.4 µM; Activity (DU-145 [10]): 0.53%; IC50 (HeLa): 2.1 µM
4 | Cc1cccc(N2CCN(C3=CC(=O)c4ccccc4C3=O)CC2)c1 | 7.4 µM | – | – | – | – | – | – | – | – | –
5 | O=C1C=C(N2CCC(c3ccccc3)CC2)C(=O)c2ccccc21 | 6 µM | – | – | – | – | – | – | – | – | –
6 | O=C1C=C(N2CCN(c3ccc(F)cc3)CC2)C(=O)c2c(O)cccc21 | 8.4 µM | – | – | – | – | – | – | – | – | –
7 | O=C1C=C(N2CCC(c3ccccc3)CC2)C(=O)c2c(O)cccc21 | 3 µM | 13.4 µM | 2.7 µM | 5.4 µM | 0.7 µM | 10.8 µM | 11.1 µM | > 50 µM | 11.1 µM | Activity (DU-145 [2]): 53.01%; Activity (DU-145 [3]): 5.57%; Activity (DU-145 [5]): 3.17%; IC50 (KB): 2.2 µM; Activity (DU-145 [6]): 3.87%; Activity (DU-145 [7]): 50.85%; Activity (DU-145 [8]): 37.56%; IC50 (MCF7): 8.8 µM; Activity (DU-145 [9]): 38.3%; IC50 (A549): > 50 µM; IC50 (HepG2): 9.7 µM; Activity (DU-145 [10]): 7.68%; IC50 (HeLa): 8.6 µM
8 | O=C1C(N2CCN(c3ccccc3)CC2)=CC(=O)c2c(O)cccc21 | 15.2 µM | – | – | – | – | – | – | – | – | –
9 | COc1cc(OC)cc(N2CCN(C3=CC(=O)c4ccccc4C3=O)CC2)c1 | 14.9 µM | – | – | – | – | – | – | – | – | –
10 | O=C1C=C(N2CCC(c3ccc(Cl)cc3)CC2)C(=O)c2c(O)cccc21 | 2.6 µM | 40.6 µM | > 50 µM | 6.9 µM | 5.2 µM | 6.1 µM | > 50 µM | > 50 µM | 22.4 µM | Activity (DU-145 [2]): 52.14%; Activity (DU-145 [3]): 4.69%; Activity (DU-145 [5]): 8.88%; IC50 (KB): 14 µM; Activity (DU-145 [6]): 7.22%; Activity (DU-145 [7]): 1.95%; Activity (DU-145 [8]): 35.95%; IC50 (MCF7): 20.5 µM; Activity (DU-145 [9]): 87.96%; IC50 (A549): 17.2 µM; IC50 (HepG2): 5.4 µM; Activity (DU-145 [10]): 1.21%; IC50 (HeLa): 18.2 µM

More lines, main results first:

Row | IC50 (DU-145 [4]) | SMILES | IC50 [1] | IC50 (MOLT-4) | IC50 (HT-29) | IC50 (OS-RC-2) | IC50 (U-251) | IC50 (SGC-7901) | IC50 (IMR-90) | IC50 (HT-1080) | also measured
11 | 8.3 µM | O=C1C=C(N2CCN(c3cccc(Cl)c3)CC2)C(=O)c2ccccc21 | – | – | – | – | – | – | – | – | –
12 | 9.9 µM | O=C1C=C(N2CCN(c3ccccc3)CC2)C(=O)c2ccccc21 | – | – | – | – | – | – | – | – | –
13 | 29.5 µM | O=C1C=C(N2CCN(c3ccc(Cl)cc3)CC2)C(=O)c2ccccc21 | – | – | – | – | – | – | – | – | –
14 | 15 µM | COc1cccc(N2CCN(C3=CC(=O)c4ccccc4C3=O)CC2)c1 | – | – | – | – | – | – | – | – | –
15 | 8.2 µM | Cc1ccc(N2CCN(C3=CC(=O)c4ccccc4C3=O)CC2)cc1 | – | – | – | – | – | – | – | – | –
16 | 6.1 µM | Cc1ccccc1C1CCN(C2=CC(=O)c3ccccc3C2=O)CC1 | – | – | – | – | – | – | – | – | –
